Measurements reported in ChEMBL document CHEMBL4706598 (Eur J Med Chem, 2020).
Calls of active or inactive are those of the source. The calls are words filed in the database; no cut-off is given here.

Experiments:
[1] = biological target: Dipeptidyl peptidase 8 (Homo sapiens, UniProt Q6V1X1); assay: Inhibition of DPP8 (unknown origin)
[2] = biological target: Dipeptidyl peptidase 9 (Homo sapiens, UniProt Q86TI2); assay: Inhibition of DPP9 (unknown origin)
[3] = system: HepG2; assay: Cytotoxicity against human HepG2 cells assessed as reduction in cell viability at 1 to 100 uM measured after 48 hrs by MTT assay; type: cell-based; conditions: hepg2, 48 h, dose 1-100 µM
In short: (§1)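 HepG2 cells were exposed to compound at a range of concentrations for 48 h. Viability was measured by MTT assay. Mean ± SD, n = 3.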

[4] = system: Mus musculus; assay: Anti-Hyperglycemic activity in high fat diet-fed/streptozotocin-induced type 2 diabetic mellitus C57BL/6 mouse model assessed as blood glucose level at 10 mg/kg, ip administered 30 mins prior to glucose challenge and measured after 0.5 hrs by IPGTT (reference value: 12.3 to 15.3 mM); type: functional; conditions: time 60 min, 1 h
In short: (§2)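 Male C57BL/6 mice made type 2 diabetic by high-fat diet plus streptozotocin. Each received a single intraperitoneal dose (1, 5 or 10 mg/kg) 30 min before an intraperitoneal glucose challenge. Blood glucose was read at 0, 0.5, 1, 1.5 and 2 h. Results are mean ± SD, n = 4.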

[5] = system: Mus musculus; assay: Anti-Hyperglycemic activity in high fat diet-fed/streptozotocin-induced type 2 diabetic mellitus C57BL/6 mouse model assessed as blood glucose level at 10 mg/kg, ip administered 30 mins prior to glucose challenge and measured after 1 hrs by IPGTT (reference value: 12.3 to 15.3 mM); type: functional; conditions: time 90 min, 1.5 h; in short: as §2
[6] = system: Mus musculus; assay: Anti-Hyperglycemic activity in high fat diet-fed/streptozotocin-induced type 2 diabetic mellitus C57BL/6 mouse model assessed as blood glucose level at 10 mg/kg, ip administered 30 mins prior to glucose challenge and measured after 1.5 hrs by IPGTT (reference value: 12.3 to 15.3 mM); type: functional; conditions: time 120 min, 2 h; in short: as §2
[7] = system: Mus musculus; assay: Anti-Hyperglycemic activity in high fat diet-fed/streptozotocin-induced type 2 diabetic mellitus C57BL/6 mouse model assessed as blood glucose level at 10 mg/kg, ip administered 30 mins prior to glucose challenge and measured after 2 hrs by IPGTT (reference value: 12.3 to 15.3 mM); type: functional; conditions: time 150 min, 2.5 h; in short: as §2
[8] = system: Mus musculus; assay: Anti-Hyperglycemic activity in high fat diet-fed/streptozotocin-induced type 2 diabetic mellitus C57BL/6 mouse model assessed as reduction in AUC(0 to 120 mins) of blood glucose level at 10 mg/kg, ip administered 30 mins prior to glucose challenge and measured after 120 mins by IGTT; type: functional; conditions: C57BL/6, ip, 2.5 h, time 150 min
In short: (§3)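 Glucose tolerance tests (intraperitoneal or oral) in HFD/STZ type 2 diabetic male C57BL/6 mice. Glucose AUC was calculated over 0–120 min. Percent reduction came from AUC normalised to saline-challenged controls. Mean ± SD, n = 4. Statistics: one-way ANOVA with LSD post-test.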

[9] = system: Mus musculus; assay: Anti-Hyperglycemic activity in high fat diet-fed/streptozotocin-induced type 2 diabetic mellitus C57BL/6 mouse model assessed as reduction in blood glucose level at 10 mg/kg/day for 14 days and measured on day 14; type: functional; conditions: C57BL/6, 336 h, time 14 day
In short: (§4)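 HFD/STZ-induced type 2 diabetic male C57BL/6 mice were dosed at 10 mg/kg/day for 14 days. Plasma glucose was tracked over the treatment period and compared with diabetic controls. Mean ± SD of 4 mice. Statistics: one-way ANOVA with LSD post-test.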

[10] = system: Mus musculus; assay: Anti-Hyperglycemic activity in high fat diet-fed/streptozotocin-induced type 2 diabetic mellitus C57BL/6 mouse model assessed as reduction in blood glucose level at 10 mg/kg/day for 14 days and measured on day 5; type: functional, organism-based; conditions: time 5.0 day; in short: as §4
[11] = Cytotoxicity against human HepG2 cells assessed as cell viability at 100 uM measured after 48 hrs by MTT assay; type: cell-based; conditions: read-out: Activity; in short: as §1
[12] = system: Mus musculus; assay: Anti-Hyperglycemic activity in high fat diet-fed/streptozotocin-induced type 2 diabetic mellitus C57BL/6 mouse model assessed as blood glucose level at 1 mg/kg, ip administered 30 mins prior to glucose challenge and measured after 0.5 hrs by IPGTT (reference value: 12.7 +/- 0.7 mM); type: functional; conditions: time 60 min; in short: as §2
[13] = system: Mus musculus; assay: Anti-Hyperglycemic activity in high fat diet-fed/streptozotocin-induced type 2 diabetic mellitus C57BL/6 mouse model assessed as blood glucose level at 1 mg/kg, ip administered 30 mins prior to glucose challenge and measured after 1 hr by IPGTT (reference value: 12.7 +/- 0.7 mM); type: functional; conditions: time 90 min, 1.5 h; in short: as §2
[14] = system: Mus musculus; assay: Anti-Hyperglycemic activity in high fat diet-fed/streptozotocin-induced type 2 diabetic mellitus C57BL/6 mouse model assessed as blood glucose level at 1 mg/kg, ip administered 30 mins prior to glucose challenge and measured after 1.5 hrs by IPGTT (reference value: 12.7 +/- 0.7 mM); type: functional; conditions: time 120 min, 2 h; in short: as §2
[15] = system: Mus musculus; assay: Anti-Hyperglycemic activity in high fat diet-fed/streptozotocin-induced type 2 diabetic mellitus C57BL/6 mouse model assessed as blood glucose level at 1 mg/kg, ip administered 30 mins prior to glucose challenge and measured after 2 hrs by IPGTT (reference value: 12.7 +/- 0.7 mM); type: functional; conditions: time 150 min, 2.5 h; in short: as §2
[16] = system: Mus musculus; assay: Anti-Hyperglycemic activity in high fat diet-fed/streptozotocin-induced type 2 diabetic mellitus C57BL/6 mouse model assessed as blood glucose level at 5 mg/kg, ip administered 30 mins prior to glucose challenge and measured after 0.5 hrs by IPGTT (reference value: 13.4 +/- 1.1 mM); type: functional; conditions: time 60 min, 1 h; in short: as §2
[17] = system: Mus musculus; assay: Anti-Hyperglycemic activity in high fat diet-fed/streptozotocin-induced type 2 diabetic mellitus C57BL/6 mouse model assessed as blood glucose level at 5 mg/kg, ip administered 30 mins prior to glucose challenge and measured after 1 hr by IPGTT (reference value: 13.4 +/- 1.1 mM); type: functional; conditions: time 90 min, 1.5 h; in short: as §2
[18] = system: Mus musculus; assay: Anti-Hyperglycemic activity in high fat diet-fed/streptozotocin-induced type 2 diabetic mellitus C57BL/6 mouse model assessed as blood glucose level at 5 mg/kg, ip administered 30 mins prior to glucose challenge and measured after 1.5 hrs by IPGTT (reference value: 13.4 +/- 1.1 mM); type: functional; conditions: time 120 min, 2 h; in short: as §2
[19] = system: Mus musculus; assay: Anti-Hyperglycemic activity in high fat diet-fed/streptozotocin-induced type 2 diabetic mellitus C57BL/6 mouse model assessed as blood glucose level at 5 mg/kg, ip administered 30 mins prior to glucose challenge and measured after 2 hrs by IPGTT (reference value: 13.4 +/- 1.1 mM); type: functional; conditions: time 150 min, 2.5 h; in short: as §2
[20] = system: Mus musculus; assay: Anti-Hyperglycemic activity in high fat diet-fed/streptozotocin-induced type 2 diabetic mellitus C57BL/6 mouse model assessed as blood glucose level at 10 mg/kg, po administered 30 mins prior to glucose challenge and measured after 30 mins by OGTT (reference value: 15.8 +/-4.5 mM); type: functional; conditions: time 60 min, 1 h
[21] = system: Mus musculus; assay: Anti-Hyperglycemic activity in high fat diet-fed/streptozotocin-induced type 2 diabetic mellitus C57BL/6 mouse model assessed as blood glucose level at 10 mg/kg, po administered 30 mins prior to glucose challenge and measured after 60 mins by OGTT (reference value: 15.8 +/-4.5 mM); type: functional; conditions: time 90 min, 1.5 h
[22] = system: Mus musculus; assay: Anti-Hyperglycemic activity in high fat diet-fed/streptozotocin-induced type 2 diabetic mellitus C57BL/6 mouse model assessed as blood glucose level at 10 mg/kg, po administered 30 mins prior to glucose challenge and measured after 90 mins by OGTT (reference value: 15.8 +/-4.5 mM); type: functional; conditions: time 120 min, 2 h
[23] = system: Mus musculus; assay: Anti-Hyperglycemic activity in high fat diet-fed/streptozotocin-induced type 2 diabetic mellitus C57BL/6 mouse model assessed as blood glucose level at 10 mg/kg, po administered 30 mins prior to glucose challenge and measured after 120 mins by OGTT (reference value: 15.8 +/-4.5 mM); type: functional; conditions: time 150 min, 2.5 h
[24] = system: Mus musculus; assay: Anti-Hyperglycemic activity in high fat diet-fed/streptozotocin-induced type 2 diabetic mellitus C57BL/6 mouse model assessed as reduction in AUC(0 to 120 mins) of blood glucose level at 1 mg/kg, ip administered 30 mins prior to glucose challenge and measured after 120 mins by IGTT; type: functional; conditions: C57BL/6, ip, 2.5 h, time 150 min; in short: as §3
[25] = system: Mus musculus; assay: Anti-Hyperglycemic activity in high fat diet-fed/streptozotocin-induced type 2 diabetic mellitus C57BL/6 mouse model assessed as reduction in AUC(0 to 120 mins) of blood glucose level at 5 mg/kg, ip administered 30 mins prior to glucose challenge and measured after 120 mins by IGTT; type: functional; conditions: C57BL/6, ip, 2.5 h, time 150 min; in short: as §3
[26] = system: Mus musculus; assay: Anti-Hyperglycemic activity in high fat diet-fed/streptozotocin-induced type 2 diabetic mellitus C57BL/6 mouse model assessed as reduction in AUC(0 to 120 mins) of blood glucose level at 10 mg/kg, po administered 30 mins prior to glucose challenge and measured after 120 mins by OGTT; type: functional; conditions: C57BL/6, po, 2.5 h, time 150 min; in short: as §3
[27] = biological target: Dipeptidyl peptidase 4 (Homo sapiens, UniProt P27487); assay: Inhibition of DPP4 in human Caco-2 cells using AP-AFC as substrate preincubated with enzyme for 10 mins followed by substrate addition and measured after 10 mins by fluorescence based analysis; type: cell-based
Sequence of Dipeptidyl peptidase 4 (P27487 whole entry): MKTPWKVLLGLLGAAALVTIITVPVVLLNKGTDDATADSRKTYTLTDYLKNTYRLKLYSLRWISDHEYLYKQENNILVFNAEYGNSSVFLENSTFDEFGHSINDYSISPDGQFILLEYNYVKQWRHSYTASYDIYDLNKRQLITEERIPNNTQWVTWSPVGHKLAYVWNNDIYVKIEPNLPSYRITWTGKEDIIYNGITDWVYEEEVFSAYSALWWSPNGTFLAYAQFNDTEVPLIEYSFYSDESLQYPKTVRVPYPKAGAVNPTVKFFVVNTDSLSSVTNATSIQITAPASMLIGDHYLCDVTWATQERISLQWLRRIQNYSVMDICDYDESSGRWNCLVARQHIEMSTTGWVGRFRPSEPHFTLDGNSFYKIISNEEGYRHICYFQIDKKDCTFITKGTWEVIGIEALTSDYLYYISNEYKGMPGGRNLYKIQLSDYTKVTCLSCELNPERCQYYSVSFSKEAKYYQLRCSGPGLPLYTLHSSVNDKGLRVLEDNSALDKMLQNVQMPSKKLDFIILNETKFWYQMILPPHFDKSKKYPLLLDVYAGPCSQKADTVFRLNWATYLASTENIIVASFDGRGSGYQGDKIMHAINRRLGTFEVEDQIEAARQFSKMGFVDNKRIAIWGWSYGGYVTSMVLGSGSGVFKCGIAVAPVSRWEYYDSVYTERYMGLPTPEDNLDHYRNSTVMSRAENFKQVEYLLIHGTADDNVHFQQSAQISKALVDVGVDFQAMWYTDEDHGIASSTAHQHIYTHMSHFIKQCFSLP

Sequence of Dipeptidyl peptidase 8 (Q6V1X1 whole entry): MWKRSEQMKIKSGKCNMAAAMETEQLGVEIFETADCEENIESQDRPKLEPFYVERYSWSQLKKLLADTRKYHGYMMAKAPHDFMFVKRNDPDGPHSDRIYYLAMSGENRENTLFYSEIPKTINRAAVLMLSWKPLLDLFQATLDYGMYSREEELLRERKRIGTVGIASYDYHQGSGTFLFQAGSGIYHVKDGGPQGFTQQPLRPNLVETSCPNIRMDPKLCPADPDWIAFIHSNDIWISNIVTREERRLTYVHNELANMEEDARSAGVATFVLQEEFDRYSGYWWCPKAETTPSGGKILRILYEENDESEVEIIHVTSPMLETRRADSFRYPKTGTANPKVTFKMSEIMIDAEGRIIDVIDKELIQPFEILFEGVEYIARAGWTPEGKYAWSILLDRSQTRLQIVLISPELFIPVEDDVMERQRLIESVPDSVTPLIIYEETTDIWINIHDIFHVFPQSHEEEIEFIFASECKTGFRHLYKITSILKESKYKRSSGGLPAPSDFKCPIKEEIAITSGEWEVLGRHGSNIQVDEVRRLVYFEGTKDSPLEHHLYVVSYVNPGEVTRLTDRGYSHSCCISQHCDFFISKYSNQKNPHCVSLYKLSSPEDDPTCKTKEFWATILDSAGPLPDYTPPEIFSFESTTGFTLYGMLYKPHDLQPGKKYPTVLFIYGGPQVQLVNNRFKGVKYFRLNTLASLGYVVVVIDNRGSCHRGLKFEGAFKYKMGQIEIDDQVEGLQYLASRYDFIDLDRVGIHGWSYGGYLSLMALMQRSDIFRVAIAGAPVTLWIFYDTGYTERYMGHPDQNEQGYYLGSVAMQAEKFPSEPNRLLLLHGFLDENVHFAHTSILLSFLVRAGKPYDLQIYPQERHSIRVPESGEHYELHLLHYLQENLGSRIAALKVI
Sequence of Dipeptidyl peptidase 9 (Q86TI2 whole entry): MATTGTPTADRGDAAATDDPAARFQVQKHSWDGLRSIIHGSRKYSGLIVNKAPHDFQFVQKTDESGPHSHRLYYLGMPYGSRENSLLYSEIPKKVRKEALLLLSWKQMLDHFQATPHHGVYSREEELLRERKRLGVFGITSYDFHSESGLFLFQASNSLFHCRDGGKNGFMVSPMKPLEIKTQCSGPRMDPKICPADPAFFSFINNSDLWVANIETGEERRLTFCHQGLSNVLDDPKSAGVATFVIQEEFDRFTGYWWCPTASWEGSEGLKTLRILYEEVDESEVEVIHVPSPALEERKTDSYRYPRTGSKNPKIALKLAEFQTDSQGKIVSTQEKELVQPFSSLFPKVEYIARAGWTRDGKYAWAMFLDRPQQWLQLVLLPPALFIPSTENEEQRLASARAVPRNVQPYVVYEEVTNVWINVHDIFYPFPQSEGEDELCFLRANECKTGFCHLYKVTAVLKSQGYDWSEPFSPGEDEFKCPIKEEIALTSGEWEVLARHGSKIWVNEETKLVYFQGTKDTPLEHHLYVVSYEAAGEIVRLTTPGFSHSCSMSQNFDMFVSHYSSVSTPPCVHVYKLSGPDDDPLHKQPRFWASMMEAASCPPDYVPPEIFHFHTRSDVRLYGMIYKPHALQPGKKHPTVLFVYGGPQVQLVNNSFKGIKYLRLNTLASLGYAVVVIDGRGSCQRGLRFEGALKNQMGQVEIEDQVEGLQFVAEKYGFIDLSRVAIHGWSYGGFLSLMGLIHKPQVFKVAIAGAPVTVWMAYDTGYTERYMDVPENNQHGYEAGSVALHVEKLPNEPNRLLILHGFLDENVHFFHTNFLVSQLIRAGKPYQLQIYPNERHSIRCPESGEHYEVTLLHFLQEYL

## Clc1ccc(Nc2cc(N3CCNCC3)nc3ccnn23)c(Cl)c1
[1]
  IC50: > 100 µM
[2]
  IC50: > 100 µM
[3]
  Activity: Toxic

## Cn1c(=O)cc(N2CCC[C@@H](N)C2)n(Cc2ccccc2C#N)c1=O [ALOGLIPTIN]
[4]
  Activity: 22.9 mM
[5]
  Activity: 17.4 mM
[6]
  Activity: 16.3 mM
[7]
  Activity: 15 mM
[8]
  inhibition in vivo at 10 mg/kg: 30%
[9]
  inhibition in vivo at 10 mg/kg/day: 57%
[10]
  Activity: inactive

## N[C@@H]1CCCN(c2cc(Nc3ccccc3Cl)n3nccc3n2)C1
[1]
  IC50: > 100 µM
[2]
  IC50: > 100 µM

## N[C@@H]1CCCN(c2cc(Nc3cc(Cl)ccn3)n3nccc3n2)C1
[1]
  IC50: > 50 µM
[2]
  IC50: > 50 µM

## Fc1ccc(CNc2cc(N3CCNCC3)nc3ccnn23)c(F)c1
[1]
  IC50: > 50 µM
[2]
  IC50: > 50 µM
[3]
  Activity: Non-Toxic
[11]
  viability at 48 h, 100 µM: 90%
[12]
  Activity: 25.7 mM
[13]
  Activity: 18.6 mM
[14]
  Activity: 17.9 mM
[15]
  Activity: 14.8 mM
[16]
  Activity: 23.4 mM
[17]
  Activity: 18.5 mM
[18]
  Activity: 17.4 mM
[19]
  Activity: 15.1 mM
[4]
  Activity: 16.2 mM
[5]
  Activity: 14.4 mM
[6]
  Activity: 13 mM
[7]
  Activity: 10.9 mM
[20]
  Activity: 26.7 mM
[21]
  Activity: 19.1 mM
[22]
  Activity: 18.5 mM
[23]
  Activity: 15.6 mM
[24]
  inhibition in vivo at 1 mg/kg: 26%
[25]
  inhibition in vivo at 5 mg/kg: 28%
[8]
  inhibition in vivo at 10 mg/kg: 47%
[26]
  inhibition in vivo at 10 mg/kg: 22%
[9]
  inhibition in vivo at 10 mg/kg/day: 46%
[10]
  Activity: inactive

## Fc1ccc(Nc2cc(N3CCNCC3)nc3ccnn23)c(F)c1
[1]
  IC50: > 100 µM
[2]
  IC50: > 100 µM

## Cc1ccnc(Nc2cc(N3CCNCC3)nc3ccnn23)c1
[1]
  IC50: > 100 µM
[2]
  IC50: > 100 µM

## O=[N+]([O-])c1ccccc1Nc1cc(N2CCNCC2)nc2ccnn12
[1]
  IC50: > 100 µM
[2]
  IC50: > 100 µM

## Cc1ccc(Nc2cc(N3CCC[C@@H](N)C3)nc3ccnn23)c(N)c1
[1]
  IC50: > 100 µM
[2]
  IC50: > 100 µM

## N[C@@H]1CCCN(c2cc(NCc3ccc(O)cc3)n3nccc3n2)C1
[1]
  IC50: > 50 µM
[2]
  IC50: > 50 µM

## CC(C)(C)Nc1cc(NC(C)(C)C)n2nccc2n1
[27]
  IC50: > 100 µM

## N[C@@H]1CCCN(c2cc(NCc3ccccc3)n3nccc3n2)C1
[1]
  IC50: > 100 µM
[2]
  IC50: > 100 µM
[3]
  Activity: Toxic

## CN(c1ccccc1)c1cc(N2CCC[C@@H](N)C2)nc2ccnn12
[27]
  IC50: > 100 µM

## Clc1ccc(CCNc2cc(N3CCNCC3)nc3ccnn23)c(Cl)c1
[1]
  IC50: > 100 µM
[2]
  IC50: > 100 µM
[3]
  Activity: Toxic

## N[C@@H]1CCCN(c2cc(NCCc3ccc(Cl)cc3Cl)n3nccc3n2)C1
[1]
  IC50: > 100 µM
[2]
  IC50: > 100 µM

## Cc1ccc(Nc2cc(N3CCC[C@@H](N)C3)nc3ccnn23)c(C)c1
[1]
  IC50: > 100 µM
[2]
  IC50: > 100 µM

## Cc1ccc(Nc2cc(N3CCNCC3)nc3ccnn23)c(C)c1
[1]
  IC50: > 100 µM
[2]
  IC50: > 100 µM

## N[C@@H]1CCCN(c2cc(NCc3ccc(Cl)cc3Cl)n3nccc3n2)C1
[1]
  IC50: > 100 µM
[2]
  IC50: > 100 µM

## c1cc2nc(N3CCOCC3)cc(Nc3cc[nH]n3)n2n1
[27]
  IC50: > 100 µM

## Cc1ccnc(Nc2cc(N3CCC[C@@H](N)C3)nc3ccnn23)c1
[1]
  IC50: > 100 µM
[2]
  IC50: > 100 µM
